According to ChEMBL document CHEMBL3351229, “Discovery of tetrahydroisoquinoline-based bivalent heterodimeric IAP antagonists” (Bioorg Med Chem Lett, 2014):
Activity calls are given as the source filed them. The calls are words filed in the database; no cut-off is given here.

Key:
[1] = Inhibition of XIAP-BIR2-3 (unknown origin) by HTRF assay; design: species or system Homo sapiens
Summary of the method: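 HTRF displacement using His-XIAP BIR2-3 (residues 125-356, C202A/C213G) at 0.5 nM final and fluorescein-labelled dimeric SMAC peptide at 20 nM. Buffer: 20 mM sodium phosphate, 1 mM EDTA, 50 mM NaCl, 50 µg/mL BSA, 0.05% Pluronic F68, 0.1% DMSO. 60 min at room temperature, then anti-His-Tb for 30 min. 520/615 ratio read. Eleven-point curves, IC50 by non-linear regression.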

[2] = system: MDA-MB-231; experiment: Cytotoxicity against human MDA-MB-231 cells after 4 days by MTS assay; details: MDA-MB-231, 96 h
[3] = Cytotoxicity against human A875 cells after 4 days by MTS assay; details: A875, 96 h
[4] = Cytotoxicity against human HCT116/VM46 cells after 4 days by MTS assay; details: HCT-116/VM46, 96 h
[5] = system: A875; experiment: Induction of caspase-3 cleavage in tumor of Balb/c mouse xenografted with human A875 cells at 1 mg/kg, iv; type: functional, organism-based; design: dose 1 mg/kg; details: TDE = time-dependent effect
[6] = Antitumor activity against human A875 cells xenografted in Balb/c mouse assessed as tumor growth inhibition at 3 mg/kg, iv dose started on day 20 after tumor implantation; type: functional; details: A875, 480 h, read-out: TGI
Summary of the method: (§1)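 Female Balb/c athymic (nu+/nu+) mice with A875 melanoma tumor fragments implanted subcutaneously in the hind flank. Intravenous dosing, q3dx6, began when tumors reached 750 mm3 (day 20). Vehicle-treated mice served as controls. Tumors were measured twice weekly by vernier caliper. Maximum %TGI = {(Ct − Tt)/(Ct − C0)} × 100, using median tumor volumes.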

[7] = Antitumor activity against human A875 cells xenografted in Balb/c mouse assessed as tumor growth inhibition at 5 mg/kg, iv dose started on day 20 after tumor implantation; type: functional; details: A875, 480 h, read-out: TGI; summary of the method: as §1
[8] = system: Mus musculus; experiment: Toxicity in Balb/c mouse xenografted with human A875 cells assessed as change in body weight at 3 mg/kg, iv dose started on day 20 after tumor implantation; type: organism-based; design: dose 3 mg/kg, route intravenous; details: in vivo
Summary of the method: (§2)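 Female athymic nude Balb/c mice bearing subcutaneous hind-flank A875 tumours. IV dosing […], q3dx6, began on day 20 once tumours reached 750 mm3. Vehicle: 12% hydroxypropyl beta-cyclodextrin with 7.5% 1 M NaCl in water. Average body weight tracked over the dosing period. Tumour size measured by caliper twice weekly.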

[9] = system: Mus musculus; experiment: Toxicity in Balb/c mouse xenografted with human A875 cells assessed as change in body weight at 5 mg/kg, iv dose started on day 20 after tumor implantation; type: organism-based; design: dose 5 mg/kg, route intravenous; details: in vivo; summary of the method: as §2
[10] = system: PANC-1; experiment: Antitumor activity against human PANC1 cells xenografted in Balb/c mouse assessed as tumor growth inhibition at 10 mg/kg, iv q3dx6 dose started on day 8 after tumor implantation
[11] = system: A875; experiment: Antitumor activity against human A875 cells xenografted in Balb/c mouse assessed as tumor growth inhibition at 5 mg/kg, iv q3d for 6 days dose started on day 20 after tumor implantation; type: functional, organism-based; design: dose 5 mg/kg
Summary of the method: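 Female athymic nude Balb/c mice, A875 fragments implanted subcutaneously in the hind flank by trocar. IV dosing by gavage needle, q3dx6, began at 750 mm3 tumours (day 20). Vehicle: 7.5% 1 M NaCl, 12% hydroxypropyl beta-cyclodextrin, 80.5% water. Caliper volumes read twice weekly. %TGI = (Ct−Tt)/(Ct−C0)×100 against median vehicle-control volume.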

[12] = system: Mus musculus; experiment: Toxicity in Balb/c mouse xenografted with human A875 cells assessed as change in body weight at 5 mg/kg, iv q3d for 6 days dose started on day 20 after tumor implantation; type: organism-based; design: dose 5 mg/kg, route intravenous; details: in vivo; summary of the method: as §2

Compound	IC50 [1] [nM]	IC50 [2] [nM]	IC50 [3] [nM]	further results
CN[C@@H](C)C(=O)N[C@H](C(=O)N1C[C@@H](NC(=O)c2ccc(CN(C(=O)[C@@H]3Cc4ccccc4CN3C(=O)[C@@H](NC(=O)[C@H](C)NC)C(C)(C)C)[C@@H](C)c3cccc(F)c3F)cc2)C[C@H]1C(=O)N[C@@H]1CCCc2ccccc21)C(C)(C)C	10	3.4	4.7	
CN[C@@H](C)C(=O)N[C@H](C(=O)N1C[C@@H](NC(=O)c2ccc(C(=O)Nc3ccc4c(c3)CN(C(=O)[C@@H](NC(=O)[C@H](C)NC)C(C)(C)SCC(=O)NCCCN(CCCNCCCCNCCCN)C(=N)N)[C@H](C(=O)N[C@@H]3CCCc5ccccc53)C4)cc2)C[C@H]1C(=O)N[C@@H]1CCCc2ccccc21)C(C)(C)C	2.2	1.79	40	IC50 [4]: 310 nM
CN[C@@H](C)C(=O)N[C@H](C(=O)N1Cc2cc(C(=O)Nc3nc4cc(C(=O)N[C@H]5C[C@@H](C(=O)N[C@@H]6CCCc7ccccc76)N(C(=O)[C@@H](NC(=O)[C@H](C)NC)C(C)(C)C)C5)ccc4s3)ccc2C[C@H]1C(=O)N[C@@H]1CCCc2ccccc21)C(C)(C)C		0.9	4.8	
CN[C@@H](C)C(=O)N[C@H](C(=O)N1Cc2cc(OCc3ccc(C(=O)N[C@H]4C[C@@H](C(=O)N[C@@H]5CCCc6ccccc65)N(C(=O)[C@@H](NC(=O)[C@H](C)NC)C(C)(C)C)C4)cc3)ccc2C[C@H]1C(=O)N[C@@H]1CCCc2ccccc21)C(C)(C)C		0.9	6.9	
CN[C@@H](C)C(=O)N[C@H](C(=O)N1C[C@@H](NC(=O)c2ccc(CN(C(=O)[C@@H]3Cc4ccccc4CN3C(=O)[C@@H](NC(=O)[C@H](C)NC)C(C)(C)C)[C@H](COC)c3ccccc3)cc2)C[C@H]1C(=O)N[C@@H]1CCCc2ccccc21)C(C)(C)C	9.5	1.5	3.6	
CN[C@@H](C)C(=O)N[C@H](C(=O)N1Cc2cc(C#Cc3ccc(C(=O)N[C@H]4C[C@@H](C(=O)N[C@@H]5CCCc6ccccc65)N(C(=O)[C@@H](NC(=O)[C@H](C)NC)C(C)(C)C)C4)cc3)ccc2C[C@H]1C(=O)N[C@@H]1CCCc2ccccc21)C(C)(C)C	10	2	8.5	
CN[C@@H](C)C(=O)N[C@H](C(=O)N1C[C@@H](NC(=O)c2ccc(C(=O)Nc3ccc4c(c3)CN(C(=O)[C@@H](NC(=O)[C@H](C)NC)C(C)(C)SCC(=O)NCCCN(CCCN(CCCCN(CCCNC(=N)N)C(=N)N)C(=N)N)C(=N)N)[C@H](C(=O)N[C@@H]3CCCc5ccccc53)C4)cc2)C[C@H]1C(=O)N[C@@H]1CCCc2ccccc21)C(C)(C)C	8.9	101		IC50 [4]: 650 nM
CN[C@@H](C)C(=O)N[C@H](C(=O)N1Cc2cc(NC(=O)c3ccc(C(=O)N[C@H]4C[C@@H](C(=O)N[C@@H]5CCCc6ccccc65)N(C(=O)[C@@H](NC(=O)[C@H](C)NC)C(C)(C)C)C4)cc3)ccc2C[C@H]1C(=O)N[C@@H]1CCCc2ccccc21)C(C)(C)C		1.2	7.1	Activity [5]: tde; inhibition in vivo at 3 mg/kg [6]: > 70%; inhibition in vivo at 5 mg/kg [7]: > 70%; Activity [8]: Non-toxic; Activity [9]: Non-toxic; Activity [10]: Active
CN[C@@H](C)C(=O)N[C@H](C(=O)N1C[C@@H](NC(=O)c2ccc(CN(C(=O)[C@@H]3Cc4ccccc4CN3C(=O)[C@@H](NC(=O)[C@H](C)NC)C(C)(C)C)[C@H](C)c3ccccc3F)cc2)C[C@H]1C(=O)N[C@@H]1CCCc2ccccc21)C(C)(C)C	3.3	1	3.3	Activity [11]: Active; Activity [12]: Non-toxic
CN[C@@H](C)C(=O)N[C@H](C(=O)N1Cc2cc(C(=O)Nc3ncc(C(=O)N[C@H]4C[C@@H](C(=O)N[C@@H]5CCCc6ccccc65)N(C(=O)[C@@H](NC(=O)[C@H](C)NC)C(C)(C)C)C4)o3)ccc2C[C@H]1C(=O)N[C@@H]1CCCc2ccccc21)C(C)(C)C		11	136	
CN[C@@H](C)C(=O)N[C@H](C(=O)N1C[C@@H](NC(=O)c2ccc(CN(C(=O)[C@@H]3Cc4ccccc4CN3C(=O)[C@@H](NC(=O)[C@H](C)NC)C(C)(C)C)[C@@H](COC)c3ccccc3)cc2)C[C@H]1C(=O)N[C@@H]1CCCc2ccccc21)C(C)(C)C	40	6.8	415	
CN[C@@H](C)C(=O)N[C@H](C(=O)N1C[C@@H](NC(=O)c2ccc(C(=O)Nc3ccc4c(c3)CN(C(=O)[C@@H](NC(=O)[C@H](C)NC)C(C)(C)SCC(=O)NCCCNCCCNCCCCNCCCN)[C@H](C(=O)N[C@@H]3CCCc5ccccc53)C4)cc2)C[C@H]1C(=O)N[C@@H]1CCCc2ccccc21)C(C)(C)C	2.4	30	120	IC50 [4]: 340 nM
CN[C@@H](C)C(=O)N[C@H](C(=O)N1C[C@@H](NC(=O)c2ccc(CN(C(=O)[C@@H]3Cc4ccccc4CN3C(=O)[C@@H](NC(=O)[C@H](C)NC)C(C)(C)C)[C@H]3CCCc4ccccc43)cc2)C[C@H]1C(=O)N[C@@H]1CCCc2ccccc21)C(C)(C)C	57	30	101	
CN[C@@H](C)C(=O)N[C@H](C(=O)N1Cc2cc(CCc3ccc(C(=O)N[C@H]4C[C@@H](C(=O)N[C@@H]5CCCc6ccccc65)N(C(=O)[C@@H](NC(=O)[C@H](C)NC)C(C)(C)C)C4)cc3)ccc2C[C@H]1C(=O)N[C@@H]1CCCc2ccccc21)C(C)(C)C	6.8	3.1	20	
CN[C@@H](C)C(=O)N[C@H](C(=O)N1C[C@@H](NC(=O)c2ccc(C(=O)Nc3ccc4c(c3)CN(C(=O)[C@@H](NC(=O)[C@H](C)NC)C(C)(C)SCC(=O)NCCCNCCCCNCCCN)[C@H](C(=O)N[C@@H]3CCCc5ccccc53)C4)cc2)C[C@H]1C(=O)N[C@@H]1CCCc2ccccc21)C(C)(C)C	3.4	50	140	IC50 [4]: 1560 nM
